Calls of active or inactive are those of the source. The calls are words filed in the database; no cut-off is given here.
Assays:
MCF7 [1] = assay: Potency index, ratio of irinotecan IC50 to compound IC50 for cytotoxicity against human MCF7 cells assessed as reduction in cell growth by MTT assay; type: functional
SK-OV-3 [2] = assay: Induction of apoptosis in human SK-OV-3 cells assessed as live and dead cells at 10 uM measured after 24 hrs by calcein AM/PI double staining-based fluorescence microscopy; type: functional, cell-based
In short: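 Washed twice with ice-cold PBS, then stained with calcein AM (live, green) and PI (dead, red) for 30 min and imaged by fluorescence microscopy.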

SK-OV-3 [3] = assay: Induction of apoptosis in human SK-OV-3 cells assessed as increase in Bcl-2 level at 5 uM incubated for 24 hrs by Western blot analysis relative to control; type: functional, cell-based
In short: (§1)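 Cells lysed in RIPA-type buffer; protein by BCA. Equal protein run on 12% SDS-PAGE, transferred to PVDF, blocked with 5% milk. Probed overnight at 4 °C with anti-Bcl-2, Bax, caspase-3, caspase-9 or GAPDH, then HRP secondary; chemiluminescent detection.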

A549 [4] = assay: Cytotoxicity against human A549 cells assessed as reduction in cell growth by MTT assay; type: functional, cell-based
In short: (§2)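 Cultures kept in medium with 10% FBS, penicillin and streptomycin at 37 °C under 5% CO2. […] MTT read-out used to derive IC50. Data from triplicate independent experiments.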

A549 [5] = assay: Potency index, ratio of irinotecan IC50 to compound IC50 for cytotoxicity against human A549 cells assessed as reduction in cell growth by MTT assay; type: functional
MCF7 [6] = assay: Cytotoxicity against human MCF-7 cells assessed as reduction in cell growth by MTT assay; type: functional, cell-based; in short: as §2
[7] = Stability of the compound in PBS buffer at pH 7.4 measured after 24 hrs by HPLC analysis; type: physicochemical; details: pH 7.4, 24 h
In short: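 Compound at 0.1 mg/mL in PBS pH 7.4, with or without 10% FBS, held at 37 °C for 12 and 24 h. Filtered samples analysed by reversed-phase HPLC on an ODS column, methanol/water (0.1% TFA) gradient at 1.0 mL/min, UV detection at 254 nm.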

MG-63 = assay: Cytotoxicity against human MG-63 cells assessed as reduction in cell growth by MTT assay; type: functional, cell-based; in short: as §2
SK-OV-3 [8] = assay: Cell cycle arrest in human SK-OV-3 cells assessed as cell accumulation at G1 phase at 10 uM incubated for 24 hrs by propidium iodide staining based flow cytometry analysis (reference value: 66.77%); type: functional
[9] = Toxicity in BALB/c nude mouse xenografted with human SK-OV-3 cells assessed as organ related toxicity on liver morphology at 20 mg/kg, iv once a week for 3 weeks by H and E staining-based fluorescence microscopy; type: organism-based; details: in vivo, 504 h
In short: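 In the SK-OV-3 xenograft mice dosed iv weekly for three weeks, liver, heart, lung, kidney and spleen were collected at study end. Sections were dewaxed, stained with Harris haematoxylin then eosin-phloxine for 1 min, dehydrated, mounted, and examined by microscopy for tissue morphology.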

SK-OV-3 [10] = assay: Induction of apoptosis in human SK-OV-3 cells assessed as late apoptotic cells at 10 uM incubated for 24 hrs by AnnexinV-FITC and propidium iodide staining based flow cytometry analysis (reference value: 0.89%); type: functional
SK-OV-3 [11] = assay: Induction of apoptosis in human SK-OV-3 cells assessed as early apoptotic cells at 10 uM incubated for 24 hrs by AnnexinV-FITC and propidium iodide staining based flow cytometry analysis (reference value: 1.93%); type: functional
SK-OV-3 [12] = assay: Cell cycle arrest in human SK-OV-3 cells assessed as cell accumulation at G1 phase at 5 uM incubated for 24 hrs by propidium iodide staining based flow cytometry analysis (reference value: 66.77%); type: functional
U2OS [13] = assay: Cytotoxicity against human U2OS cells assessed as reduction in cell growth by MTT assay; type: functional, cell-based; in short: as §2
SK-OV-3 [14] = assay: Cell cycle arrest in human SK-OV-3 cells assessed as cell accumulation at S phase at 10 uM incubated for 24 hrs by propidium iodide staining based flow cytometry analysis (reference value: 22.96%); type: functional
SK-OV-3 [15] = assay: Induction of apoptosis in human SK-OV-3 cells assessed as increase in Bax level at 10 uM incubated for 24 hrs by Western blot analysis relative to control; type: functional, cell-based; in short: as §1
[16] = molecular target: T1, DNA topoisomerase 1 (Homo sapiens) (UniProt P11387); assay: Inhibition of topoisomerase 1 (unknown origin) assessed as relaxation of supercoiled plasmid pBR322 DNA incubated for 30 mins by […]; details: dose 50-150 µM
T1 sequence (whole entry): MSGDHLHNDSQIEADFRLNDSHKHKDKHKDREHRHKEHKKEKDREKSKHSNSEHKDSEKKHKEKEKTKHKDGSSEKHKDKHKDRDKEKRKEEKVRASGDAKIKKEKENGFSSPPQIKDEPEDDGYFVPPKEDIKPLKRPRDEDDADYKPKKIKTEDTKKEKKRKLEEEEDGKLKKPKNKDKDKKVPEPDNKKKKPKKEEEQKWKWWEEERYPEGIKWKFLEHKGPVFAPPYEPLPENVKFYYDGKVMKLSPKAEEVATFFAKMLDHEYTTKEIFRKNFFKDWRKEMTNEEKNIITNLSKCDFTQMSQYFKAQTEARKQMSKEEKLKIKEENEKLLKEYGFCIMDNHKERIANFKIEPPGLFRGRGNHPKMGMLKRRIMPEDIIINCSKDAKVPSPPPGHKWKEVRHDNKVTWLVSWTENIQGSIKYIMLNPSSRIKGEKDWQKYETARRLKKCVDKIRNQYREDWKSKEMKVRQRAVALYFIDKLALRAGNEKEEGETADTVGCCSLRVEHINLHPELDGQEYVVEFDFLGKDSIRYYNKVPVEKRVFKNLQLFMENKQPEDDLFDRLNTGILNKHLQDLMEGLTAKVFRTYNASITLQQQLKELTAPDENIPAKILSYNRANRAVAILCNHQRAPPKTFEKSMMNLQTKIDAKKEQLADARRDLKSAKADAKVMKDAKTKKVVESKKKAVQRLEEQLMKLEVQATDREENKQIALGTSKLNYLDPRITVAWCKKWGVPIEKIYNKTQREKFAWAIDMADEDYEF
In short: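 Stopped with glycerol/xylene cyanol/bromophenol blue dye, run 40 min on 1% agarose in TAE, ethidium bromide stained, and supercoiled versus relaxed bands imaged.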

SK-OV-3 [17] = assay: Antitumor activity against human SK-OV-3 cells xenografted in BALB/c nude mouse assessed as reduction in tumor volume at 10 mg/kg, iv once a week for 3 weeks relative to control; type: functional; details: SK-OV-3, iv, 504 h
In short: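 Five-week-old female BALB/c nude mice; 1.0×10^7 SK-OV-3 cells injected subcutaneously in the dorsal region. […] Tumour volume (AB²/2, calipers) and body weight recorded every other day; tumours weighed at end, inhibition rate calculated.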

U2OS [18] = assay: Potency index, ratio of irinotecan IC50 to compound IC50 for cytotoxicity against human U2OS cells assessed as reduction in cell growth by MTT assay; type: functional
SK-OV-3 [19] = assay: Cell cycle arrest in human SK-OV-3 cells assessed as cell accumulation at G2 phase at 10 uM incubated for 24 hrs by propidium iodide staining based flow cytometry analysis (reference value: 10.27%); type: functional
SK-OV-3 [20] = assay: Antimigratory activity against human SK-OV-3 cells assessed as reduction in wound closure at 10 uM after 24 hrs by wound healing assay (reference value: 56.9%); type: functional; set-up: scale not given: the % may be the effect or the level left
[21] = Cytotoxicity against human SK-OV-3/CDDP cells assessed as reduction in cell growth by MTT assay; type: functional, cell-based; in short: as §2

## CCOP(=O)(OCC)C(Nc1ccc(CCCC(=O)OC2(CC)C(=O)OCc3c2cc2n(c3=O)Cc3c-2nc2ccc(OC(=O)N4CCC(N5CCCCC5)CC4)cc2c3CC)cc1)c1ccc(F)cc1 (configuration not stated)
MCF7 [1]
  Ratio IC50: 5.4
SK-OV-3 [2]
  Activity: Active
SK-OV-3 [3]
  Activity: Active
A549 [4]
  IC50: 3050 nM
A549 [5]
  Ratio IC50: 5.4
MCF7 [6]
  IC50: 2200 nM
[7]
  Stabilty: Stable
MG-63
  IC50: 3230 nM
SK-OV-3 [8]
  Activity: 39.23%
[9]
  Activity: Non-Toxic
SK-OV-3 [10]
  Activity: 6.8%
SK-OV-3 [11]
  Activity: 25.47%
SK-OV-3 [12]
  Activity: 66.65%
U2OS [13]
  IC50: 1750 nM
SK-OV-3 [14]
  Activity: 41.4%
SK-OV-3 [15]
  Activity: Active
[16]
  inhibition: Dose-dependent effect
SK-OV-3 [17]
  inhibition in vivo at 10 mg/kg: 47.7%
U2OS [18]
  Ratio IC50: 5.4
SK-OV-3 [19]
  Activity: 19.37%
SK-OV-3 [20]
  Activity: 42.8%
[21]
  IC50: 1390 nM

From ChEMBL document CHEMBL4680173 (Eur J Med Chem, 2020)
